According to ChEMBL document CHEMBL1152836, “10H-Phenothiazines: a new class of enzyme inhibitors for inflammatory diseases” (Eur J Med Chem, 2009):

Key:
[1] = Inhibition of phosphodiesterase assessed as production of inorganic phosphate
In short: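 Activity measured as inorganic phosphate released with 5'-nucleotidase present in excess. IC50 is the substrate concentration giving 50% inhibition of enzyme activity. Values are the average of three independent experiments (n = 3).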

[2] = Inhibition of superoxide dismutase assessed as inhibition of superoxide generation by spectrophotometry
In short: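 Superoxide generation measured in a cell-membrane-free system by spectrophotometry at 340 nm. IC50 is the substrate concentration giving 50% inhibition of enzyme activity. Values are the average of three independent experiments (n = 3).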

[3] = Inhibition of prostaglandin synthetase
In short: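 Isolated soya bean lipoxygenase was the enzyme source. Arachidonic acid metabolites (prostaglandin E, leukotrienes) were analysed by reverse-phase ODS-18 HPLC with acetonitrile:water 70:30 mobile phase, detection at 280 nm. IC50 is the substrate concentration giving 50% inhibition. Values are the average of three independent experiments (n = 3).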

[4] = target: Glutathione hydrolase 1 proenzyme (Homo sapiens, UniProt P19440); assay: Inhibition of gamma-glutamyltranspeptidase by colorimetric assay
Glutathione hydrolase 1 proenzyme, sequence (P19440 1-380 limits assumed): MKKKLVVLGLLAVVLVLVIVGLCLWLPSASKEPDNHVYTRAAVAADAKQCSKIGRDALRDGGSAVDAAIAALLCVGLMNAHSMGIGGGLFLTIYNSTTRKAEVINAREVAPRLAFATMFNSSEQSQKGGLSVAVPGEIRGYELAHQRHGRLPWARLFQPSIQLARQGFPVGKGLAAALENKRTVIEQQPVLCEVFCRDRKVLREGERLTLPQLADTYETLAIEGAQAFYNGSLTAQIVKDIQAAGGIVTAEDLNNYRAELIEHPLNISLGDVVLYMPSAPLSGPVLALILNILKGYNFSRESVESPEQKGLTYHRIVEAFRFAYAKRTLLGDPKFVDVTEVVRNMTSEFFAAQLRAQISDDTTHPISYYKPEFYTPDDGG
Glutathione hydrolase 1 proenzyme, sequence (P19440 381-569 limits assumed): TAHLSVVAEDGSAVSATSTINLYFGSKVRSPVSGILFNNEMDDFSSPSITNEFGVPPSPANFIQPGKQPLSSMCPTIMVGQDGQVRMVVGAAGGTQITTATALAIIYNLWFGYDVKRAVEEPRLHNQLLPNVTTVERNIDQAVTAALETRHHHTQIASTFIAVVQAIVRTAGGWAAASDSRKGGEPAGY
In short: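 Colorimetric read-out at 405 nm by a standard procedure. IC50 is the substrate concentration giving 50% inhibition of enzyme activity. Values are the average of three independent experiments (n = 3).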

IC50 [1] | IC50 [2] | IC50 [3] | IC50 [4] | SMILES
18 µM | 18 µM | 21 µM | 25 µM | CNC(=O)c1c(C)c2c(c(C(=O)NC)c1-c1ccccc1C)Nc1ccccc1S2
18 µM | 18 µM | 23 µM | 20 µM | CNC(=O)c1c(C)c2c(c(C(=O)NC)c1-c1ccc(Cl)cc1)Nc1ccccc1S2
16 µM | 15 µM | 18 µM | 20 µM | CNC(=O)C1=C(C)C2=C(Nc3ccccc3S2)C(C(=O)NC)C1c1ccccc1 (stereo not drawn)
26 µM | 31 µM | 28 µM | > 35 µM | CNC(=O)C1=C(C)C2=C(Nc3ccccc3S2)C(C(=O)NC)C1c1ccc(Cl)cc1 (stereo not drawn)
18 µM | 17 µM | 21 µM | 22 µM | CNC(=O)C1=C(C)C2=C(Nc3ccccc3S2)C(C(=O)NC)C1c1ccccc1C (stereo not drawn)
> 30 µM | > 30 µM | 20 µM | > 30 µM | CNC(=O)C1=C(C)C2=C(Nc3ccccc3S2)C(C(=O)NC)C1c1ccccc1OC (stereo not drawn)
> 30 µM | > 30 µM | 28 µM | > 30 µM | CNC(=O)C1=C(C)C2=C(Nc3ccccc3S2)C(C(=O)NC)C1c1ccc2c(c1)OCO2 (stereo not drawn)
> 30 µM | 32 µM | 28 µM | 36 µM | CNC(=O)C1=C(C)C2=C(Nc3ccccc3S2)C(C(=O)NC)C1c1ccc([N+](=O)[O-])cc1 (stereo not drawn)
– | 14 µM | 18 µM | 20 µM | CNC(=O)c1c(C)c2c(c(C(=O)NC)c1-c1ccccc1)Nc1ccccc1S2
25 µM | > 30 µM | 22 µM | 28 µM | CNC(=O)c1c(C)c2c(c(C(=O)NC)c1-c1ccccc1OC)Nc1ccccc1S2
22 µM | 19 µM | 18 µM | 21 µM | CNC(=O)c1c(C)c2c(c(C(=O)NC)c1-c1ccc(OC)cc1)Nc1ccccc1S2
20 µM | 20 µM | 24 µM | 18 µM | CNC(=O)c1c(C)c2c(c(C(=O)NC)c1-c1ccc3c(c1)OCO3)Nc1ccccc1S2
21 µM | 18 µM | 20 µM | 25 µM | CNC(=O)C1=C(C)C2=C(Nc3ccccc3S2)C(C(=O)NC)C1c1ccc(OC)cc1 (stereo not drawn)
15 µM | 20 µM | 15 µM | 18 µM | CNC(=O)c1c(C)c2c(c(C(=O)NC)c1-c1ccccc1Cl)Nc1ccccc1S2
13 µM | 18 µM | 16 µM | 19 µM | CNC(=O)C1=C(C)C2=C(Nc3ccccc3S2)C(C(=O)NC)C1c1ccccc1Cl (stereo not drawn)
22 µM | 28 µM | 24 µM | 36 µM | CC(=O)Oc1ccccc1C(=O)O [ASPIRIN]
